Calls of active or inactive are those of the source.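 Rule for the calls: active = labelling ratio, compound over solvent, at most 0.5 for PAFAH2 while all off-target serine hydrolases stay above 0.5; inactive = the rest.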
Legend:
Test in all cases: proteome-wide serine hydrolase selectivity in cells, late-stage follow-up, selectivity assay for PAFAH2 inhibitor project, LC-MS, SILAC, BW5147 murine T cells (AID 504519)
[1] = tested on: FAM108C; conditions: SILAC ABPP LC-MS/MS ratio, hits give low values
Procedure, shortened: (§1)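 Material – murine T-cell hybridoma line derived from BW5147, SILAC-labeled (light or heavy) · Probe or stimulus – FP-biotin probe on lysates · Doses – test compound on light cells, DMSO vehicle on heavy cells, in situ · Measured by – MudPIT LC/LC-MS/MS after biotin enrichment · Read-out – Per-protein light/heavy peptide intensity ratio, 1 meaning no inhibition · Controls – heavy DMSO-treated cells as reference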

[2] = tested on: IAH1; conditions: SILAC ABPP LC-MS/MS ratio, hits give low values
Procedure, shortened: as §1

[3] = tested on: DPP4; conditions: SILAC ABPP LC-MS/MS ratio, hits give low values
Procedure, shortened: as §1

[4] = tested on: SERHL; conditions: SILAC ABPP LC-MS/MS ratio, hits give low values
Procedure, shortened: as §1

[5] = tested on: CTSA; conditions: SILAC ABPP LC-MS/MS ratio, hits give low values
Procedure, shortened: as §1

[6] = tested on: LYPLA1; conditions: SILAC ABPP LC-MS/MS ratio, hits give low values
Procedure, shortened: as §1

[7] = tested on: PAFAH1B3; conditions: SILAC ABPP LC-MS/MS ratio, hits give low values
Procedure, shortened: as §1

[8] = tested on: PNPLA6; conditions: SILAC ABPP LC-MS/MS ratio, hits give low values
Procedure, shortened: as §1

[9] = target: Platelet-activating factor acetylhydrolase 2, cytoplasmic (Mus musculus) (UniProt Q8VDG7); conditions: SILAC ABPP LC-MS/MS ratio, PAFAH2, hits give low values
Procedure, shortened: as §1

[10] = tested on: FAAH; conditions: SILAC ABPP LC-MS/MS ratio, hits give low values
Procedure, shortened: as §1

[11] = tested on: ACOT2; conditions: SILAC ABPP LC-MS/MS ratio, hits give low values
Procedure, shortened: as §1

[12] = tested on: FAM108B1; conditions: SILAC ABPP LC-MS/MS ratio, hits give low values
Procedure, shortened: as §1

[13] = tested on: ACOT7; conditions: SILAC ABPP LC-MS/MS ratio, hits give low values
Procedure, shortened: as §1

[14] = tested on: SIAE; conditions: SILAC ABPP LC-MS/MS ratio, hits give low values
Procedure, shortened: as §1

[15] = tested on: ABHD11; conditions: SILAC ABPP LC-MS/MS ratio, hits give low values
Procedure, shortened: as §1

[16] = tested on: ABHD13; conditions: SILAC ABPP LC-MS/MS ratio, hits give low values
Procedure, shortened: as §1

[17] = tested on: PARL; conditions: SILAC ABPP LC-MS/MS ratio, hits give low values
Procedure, shortened: as §1

[18] = tested on: PREPL; conditions: SILAC ABPP LC-MS/MS ratio, hits give low values
Procedure, shortened: as §1

[19] = tested on: PAFAH1B2; conditions: SILAC ABPP LC-MS/MS ratio, hits give low values
Procedure, shortened: as §1

[20] = tested on: APEH; conditions: SILAC ABPP LC-MS/MS ratio, hits give low values
Procedure, shortened: as §1

[21] = tested on: PPME1; conditions: SILAC ABPP LC-MS/MS ratio, hits give low values
Procedure, shortened: as §1

[22] = tested on: ESD; conditions: SILAC ABPP LC-MS/MS ratio, hits give low values
Procedure, shortened: as §1

[23] = tested on: PNPLA7; conditions: SILAC ABPP LC-MS/MS ratio, hits give low values
Procedure, shortened: as §1

[24] = tested on: AADACL1; conditions: SILAC ABPP LC-MS/MS ratio, hits give low values
Procedure, shortened: as §1

[25] = tested on: DPP7; conditions: SILAC ABPP LC-MS/MS ratio, hits give low values
Procedure, shortened: as §1

[26] = tested on: LIPA; conditions: SILAC ABPP LC-MS/MS ratio, hits give low values
Procedure, shortened: as §1

[27] = tested on: LYPLA2; conditions: SILAC ABPP LC-MS/MS ratio, hits give low values
Procedure, shortened: as §1

[28] = tested on: ACOT1; conditions: SILAC ABPP LC-MS/MS ratio, hits give low values
Procedure, shortened: as §1

[29] = tested on: PRCP; conditions: SILAC ABPP LC-MS/MS ratio, hits give low values
Procedure, shortened: as §1

[30] = tested on: LYPLA3; conditions: SILAC ABPP LC-MS/MS ratio, hits give low values
Procedure, shortened: as §1

[31] = tested on: DDHD1; conditions: SILAC ABPP LC-MS/MS ratio, hits give low values
Procedure, shortened: as §1

[32] = tested on: DPP9; conditions: SILAC ABPP LC-MS/MS ratio, hits give low values
Procedure, shortened: as §1

[33] = tested on: FASN; conditions: SILAC ABPP LC-MS/MS ratio, hits give low values
Procedure, shortened: as §1

[34] = tested on: ABHD12; conditions: SILAC ABPP LC-MS/MS ratio, hits give low values
Procedure, shortened: as §1

[35] = tested on: PLA2G6; conditions: SILAC ABPP LC-MS/MS ratio, hits give low values
Procedure, shortened: as §1

[36] = tested on: ABHD10; conditions: SILAC ABPP LC-MS/MS ratio, hits give low values
Procedure, shortened: as §1

[37] = tested on: BAT5; conditions: SILAC ABPP LC-MS/MS ratio, hits give low values
Procedure, shortened: as §1

[38] = tested on: LACTB; conditions: SILAC ABPP LC-MS/MS ratio, hits give low values
Procedure, shortened: as §1

[39] = tested on: FAM108A; conditions: SILAC ABPP LC-MS/MS ratio, hits give low values
Procedure, shortened: as §1

[40] = tested on: ABHD6; conditions: SILAC ABPP LC-MS/MS ratio, hits give low values
Procedure, shortened: as §1

[41] = tested on: DPP8; conditions: SILAC ABPP LC-MS/MS ratio, hits give low values
Procedure, shortened: as §1

[42] = target: Prolyl endopeptidase (Mus musculus) (UniProt Q9QUR6); conditions: SILAC ABPP LC-MS/MS ratio, PREP, hits give low values
Procedure, shortened: as §1

Prolyl endopeptidase (Mus musculus), sequence (Q9QUR6 whole entry, looked up): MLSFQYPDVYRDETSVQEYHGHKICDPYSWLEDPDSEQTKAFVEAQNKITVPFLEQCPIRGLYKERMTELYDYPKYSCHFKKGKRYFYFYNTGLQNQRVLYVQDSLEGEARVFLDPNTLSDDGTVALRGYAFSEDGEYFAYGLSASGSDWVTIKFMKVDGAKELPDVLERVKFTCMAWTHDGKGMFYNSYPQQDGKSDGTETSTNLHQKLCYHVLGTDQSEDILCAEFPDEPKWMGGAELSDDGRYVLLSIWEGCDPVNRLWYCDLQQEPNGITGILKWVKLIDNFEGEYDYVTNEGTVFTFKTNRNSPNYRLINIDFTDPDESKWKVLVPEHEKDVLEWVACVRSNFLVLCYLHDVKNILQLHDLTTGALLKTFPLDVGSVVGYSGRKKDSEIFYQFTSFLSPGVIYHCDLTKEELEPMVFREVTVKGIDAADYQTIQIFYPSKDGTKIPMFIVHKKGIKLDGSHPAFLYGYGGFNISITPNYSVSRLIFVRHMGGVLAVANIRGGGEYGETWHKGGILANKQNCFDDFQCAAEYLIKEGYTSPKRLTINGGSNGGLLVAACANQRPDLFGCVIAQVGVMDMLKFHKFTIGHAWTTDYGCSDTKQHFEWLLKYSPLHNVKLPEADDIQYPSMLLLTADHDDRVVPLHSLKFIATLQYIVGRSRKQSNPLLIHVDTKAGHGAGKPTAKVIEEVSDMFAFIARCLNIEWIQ
Platelet-activating factor acetylhydrolase 2, cytoplasmic (Mus musculus), sequence (Q8VDG7 whole entry, looked up): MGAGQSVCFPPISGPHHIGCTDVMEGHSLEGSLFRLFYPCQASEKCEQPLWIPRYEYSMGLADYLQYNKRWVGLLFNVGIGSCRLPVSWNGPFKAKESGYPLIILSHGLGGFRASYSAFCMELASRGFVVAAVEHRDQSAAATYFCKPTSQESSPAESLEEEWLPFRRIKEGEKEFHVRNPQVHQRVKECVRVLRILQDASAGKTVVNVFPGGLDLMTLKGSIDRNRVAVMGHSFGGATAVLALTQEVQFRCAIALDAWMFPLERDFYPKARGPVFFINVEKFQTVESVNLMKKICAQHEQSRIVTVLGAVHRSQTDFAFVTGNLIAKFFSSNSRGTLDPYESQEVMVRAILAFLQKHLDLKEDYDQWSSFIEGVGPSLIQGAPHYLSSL

O=C(N1CCCC1)n1ncc(-c2ccc(-c3ccccc3)cc2)n1
SILAC ratio inhibitor/DMSO [1]: 1.3 (inactive)
SILAC ratio inhibitor/DMSO [2]: 1.2 (inactive)
SILAC ratio inhibitor/DMSO [3]: 1.2 (inactive)
SILAC ratio inhibitor/DMSO [4]: 1.1 (inactive)
SILAC ratio inhibitor/DMSO [5]: 1.1 (inactive)
SILAC ratio inhibitor/DMSO [6]: 1.3 (inactive)
SILAC ratio inhibitor/DMSO [7]: 1.3 (inactive)
SILAC ratio inhibitor/DMSO [8]: 1.6 (inactive)
SILAC ratio inhibitor/DMSO [9]: 0
SILAC ratio inhibitor/DMSO [10]: 1.3 (inactive)
SILAC ratio inhibitor/DMSO [11]: 1.2 (inactive)
SILAC ratio inhibitor/DMSO [12]: 1.2 (inactive)
SILAC ratio inhibitor/DMSO [13]: 1.2 (inactive)
SILAC ratio inhibitor/DMSO [14]: 1.3 (inactive)
SILAC ratio inhibitor/DMSO [15]: 1.4 (inactive)
SILAC ratio inhibitor/DMSO [16]: 1.2 (inactive)
SILAC ratio inhibitor/DMSO [17]: 1.2 (inactive)
SILAC ratio inhibitor/DMSO [18]: 1.3 (inactive)
SILAC ratio inhibitor/DMSO [19]: 1.2 (inactive)
SILAC ratio inhibitor/DMSO [20]: 1 (inactive)
SILAC ratio inhibitor/DMSO [21]: 1.2 (inactive)
SILAC ratio inhibitor/DMSO [22]: 1 (inactive)
SILAC ratio inhibitor/DMSO [23]: 1.6 (inactive)
SILAC ratio inhibitor/DMSO [24]: 1.3 (inactive)
SILAC ratio inhibitor/DMSO [25]: 1.2 (inactive)
SILAC ratio inhibitor/DMSO [26]: 1.6 (inactive)
SILAC ratio inhibitor/DMSO [27]: 1.4 (inactive)
SILAC ratio inhibitor/DMSO [28]: 1.2 (inactive)
SILAC ratio inhibitor/DMSO [29]: 1.4 (inactive)
SILAC ratio inhibitor/DMSO [30]: 1.3 (inactive)
SILAC ratio inhibitor/DMSO [31]: 1.4 (inactive)
SILAC ratio inhibitor/DMSO [32]: 1.3 (inactive)
SILAC ratio inhibitor/DMSO [33]: 1.3 (inactive)
SILAC ratio inhibitor/DMSO [34]: 1.3 (inactive)
SILAC ratio inhibitor/DMSO [35]: 0.91 (inactive)
SILAC ratio inhibitor/DMSO [36]: 1.4 (inactive)
SILAC ratio inhibitor/DMSO [37]: 1.3 (inactive)
SILAC ratio inhibitor/DMSO [38]: 1.3 (inactive)
SILAC ratio inhibitor/DMSO [39]: 1.1 (inactive)
SILAC ratio inhibitor/DMSO [40]: 0.59 (inactive)
SILAC ratio inhibitor/DMSO [41]: 1.3 (inactive)
SILAC ratio inhibitor/DMSO [42]: 1.3 (inactive)

From PubChem BioAssay AID504519 (The Scripps Research Institute Molecular Screening Center, 2011)
